Screens (PubChem BioAssay)
Mdm2 MdmX PPI: human Mdm2/MdmX binding inhibition | AID 485346 | SaOS-2 split-luciferase Mdm2/MdmX complementation, luminescence | inhibition, % at 8 µM | 330,000 compounds, 3% hits;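 active means inhibition of at least 50% at 8 µM in the primary screen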
Target sequence (O15151 whole entry, looked up): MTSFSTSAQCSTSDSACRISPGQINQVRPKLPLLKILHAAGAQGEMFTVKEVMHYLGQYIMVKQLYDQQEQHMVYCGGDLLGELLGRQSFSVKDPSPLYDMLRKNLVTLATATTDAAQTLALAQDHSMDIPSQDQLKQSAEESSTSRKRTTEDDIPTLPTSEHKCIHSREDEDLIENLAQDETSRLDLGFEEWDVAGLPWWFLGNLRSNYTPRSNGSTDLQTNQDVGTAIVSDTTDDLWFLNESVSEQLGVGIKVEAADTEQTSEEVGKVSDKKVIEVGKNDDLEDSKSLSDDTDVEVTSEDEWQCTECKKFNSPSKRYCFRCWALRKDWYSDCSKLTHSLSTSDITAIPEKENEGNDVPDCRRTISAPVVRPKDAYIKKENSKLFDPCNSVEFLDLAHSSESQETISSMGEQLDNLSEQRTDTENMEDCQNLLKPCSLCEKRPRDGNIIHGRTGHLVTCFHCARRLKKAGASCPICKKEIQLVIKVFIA
Target sequence (Q00987 whole entry, looked up): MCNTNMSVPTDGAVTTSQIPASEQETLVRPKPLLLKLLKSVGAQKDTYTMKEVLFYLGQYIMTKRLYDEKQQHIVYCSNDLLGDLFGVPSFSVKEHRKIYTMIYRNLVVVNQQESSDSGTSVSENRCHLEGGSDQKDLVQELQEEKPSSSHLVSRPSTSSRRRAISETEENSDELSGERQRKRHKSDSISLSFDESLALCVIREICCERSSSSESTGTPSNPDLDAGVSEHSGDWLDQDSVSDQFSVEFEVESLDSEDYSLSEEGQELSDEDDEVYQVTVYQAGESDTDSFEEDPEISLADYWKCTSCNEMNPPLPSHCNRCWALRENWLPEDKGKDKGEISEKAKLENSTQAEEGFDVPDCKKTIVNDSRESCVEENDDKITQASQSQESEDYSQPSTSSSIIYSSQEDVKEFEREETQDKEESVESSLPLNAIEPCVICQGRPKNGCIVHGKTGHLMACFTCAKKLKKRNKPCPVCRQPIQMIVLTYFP
T cruzi inh: T. cruzi replication inhibition; T. cruzi beta-gal in NIH3T3, luminescence, 90 h; inhibition, % (no concentration beside the values); 300,000 compounds, 1.4% hits;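 active means mean inhibition across valid replicates above about 55%, limit read from the data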;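 further: signal also drops with host cell toxicity which is not excluded here; higher percent means less beta-gal luminescence so fewer parasites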
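assay system = mouse NIH/3T3 fibroblasts infected with β-gal-expressing T. cruzi Tulahuen C4 | input = 5,000 NIH/3T3 host cells per well | buffer or medium = DMEM plus 2% FBS | timing = 3 h host attachment, then at least 90 h co-culture | measured by = GalScreen luminescence, 60 min | evaluation = luminescence reflecting intracellular parasite burden, expressed as percent inhibition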
CSC inhib: blocks cancer stem cells; cancer stem cell-like cells viability, luminescence; inhibition, % at 7.5 µM; 300,000 compounds, 1.1% hits; AID 2717; in the data active means inhibition above about 75%; tested in HMLE shEcad cells
Calb FLC: C. albicans growth modulation with fluconazole. C. albicans CaCi-2 (fluconazole-resistant clinical isolate) + fluconazole, Alamar Blue growth, 48 h. growth inhibition, % (concentration not given with the values). 300,000 compounds, 0.57% hits. AID 1979;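 active means growth inhibition above about 58% in most replicates, limit read from the data, passing the limit was not always enough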;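 further: all wells also contain fluconazole at 8 µg/ml as a sub-toxic cotreatment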
SKKanGAS inh: SKKanGAS growth inhibition. 300,000 compounds, 1.3% hits. inhibition, % at 7.5 µM. S. pyogenes SKKanGAS, kanamycin growth, BacTiter-Glo, 6 h. AID 1662;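 active means mean replicate score, as percent of positive control median, at least 50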;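 further: strain carries kanamycin resistance gene driven by streptokinase promoter and grows in 40 µg/ml kanamycin; loss of luminescence reflects streptokinase promoter inhibition or plain growth inhibition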
Beta apoptosis: blocks beta cell apoptosis; 300,000 compounds, 0.8% hits; INS-1E cytokine-induced death, ATP luminescence, 48 h; percent of positive-control rescue, neutral wells zero; protection from apoptosis, % (no concentration beside the values);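 active means Every replicate reaches about 75%, or at least half do and their mean reaches it too, limit read from the data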;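 further: higher means more ATP so stronger rescue from cytokine killing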
Mdm2-MdmX conf: confirmation of human Mdm2/MdmX interaction inhibitors. shares compounds with Mdm2 MdmX PPI. Mdm2-MdmX binding, luminescent assay. inhibition, % at 8 µM. 10,000 compounds, 55% hits; in the data active means inhibition above about 40%
FLuc counter: inhibits full-length luciferase, flagging false Mdm2/MdmX hits; 6,200 compounds, 77% hits; SaOS-2 full-length luciferase counterscreen, luminescence; AID 504607; inhibition, % at 8 µM; shares compounds with Mdm2 MdmX PPI;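 active means mean inhibition at 8 µM reaching about 37%, which flags the compound as non-specific, limit read from the data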;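 further: p53-null SaOS-2 cells with luciferase driven by a doxycycline-inducible promoter; compound on cells about two nights before reading with doxycycline added after day one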
Each line names hits and unclear results; the compound was inactive in the other large screens (follow-up assays come after a bar, where shown). The list is not random: actives were taken first. Their share in the collection is about 5.7%.

CC(=O)c1cccc(Nc2c3c(nc4ccccc24)CCC3)c1	Mdm2 MdmX PPI 55 | Mdm2-MdmX conf 70 | FLuc counter 72
CCC(=O)NC(c1cc(Cl)c2cccnc2c1O)C(C)C (configuration not stated)	Mdm2 MdmX PPI 53, Beta apoptosis 105 (no result: T cruzi inh, Calb FLC, SKKanGAS inh) | Mdm2-MdmX conf 53 | FLuc counter inactive
O=C(Nc1ccc(N2CCN(C(=O)c3ccccc3F)CC2)cc1)c1cncc(Br)c1	Mdm2 MdmX PPI 63 | Mdm2-MdmX conf 62 | FLuc counter inactive
O=C(NC1CC1)c1ccc(CN(c2ccccc2)S(=O)(=O)c2ccccc2)cc1	none (no result: Beta apoptosis)
COc1ccccc1-c1cc(-c2ccccc2)nc(SC(C(N)=O)c2ccccc2)c1C#N (configuration not stated)	Mdm2 MdmX PPI 93 | Mdm2-MdmX conf 58 | FLuc counter inactive
COc1ccc(-c2cc(C(=O)N/N=C/c3sccc3C)c3ccccc3n2)c(OC)c1	Mdm2 MdmX PPI 88 | Mdm2-MdmX conf 87 | FLuc counter inactive
CN(C)CCCN1c2ccccc2Sc2ccccc21	none (no result: Calb FLC)
O=C(Cc1ccc(S(=O)(=O)N2CCOCC2)s1)Nc1ccccc1Br	Mdm2 MdmX PPI 66 | Mdm2-MdmX conf inactive
Cc1nn2c(NCc3ccccn3)cc(C(C)C)nc2c1-c1ccccc1	Mdm2 MdmX PPI 63.6, SKKanGAS inh 100.8 | Mdm2-MdmX conf 41.0 | FLuc counter inactive
O=C(O)c1ccc2c(c1)C(=O)N(c1ccc(Nc3ccccc3)cc1)C2=O	none
CC[C@H](C)[C@@H](CN[C@H](CCCCNC)CNC)NCC1CCCC1	none
CCOc1ccc(Nc2c3ccccc3nc3ccccc23)cc1	Mdm2 MdmX PPI 71, Beta apoptosis 79 | Mdm2-MdmX conf 45 | FLuc counter 59
CC(C)(C)c1ccc(C(=O)c2c[nH]c(C(=O)NCc3cccnc3)c2)cc1	none
O=C(c1cccc(N2CCCC2=O)c1)N1CCN(c2cccc(Cl)c2)CC1	Mdm2 MdmX PPI 57 | Mdm2-MdmX conf 68 | FLuc counter 48
COCCNC(=S)N/N=C(\C)c1ccc(O)cc1	none (no result: CSC inhib, Beta apoptosis)
COc1ccc(-c2ccc([C@H]3[C@@H]4C=CCC[C@@]4(C)C(=O)N3Cc3ccccc3)c(F)c2)cc1OC	Mdm2 MdmX PPI 63, T cruzi inh 67, SKKanGAS inh 52 | Mdm2-MdmX conf inactive
CCCCSc1nc(C)cc(SCC(=O)N/N=C/c2cccc(OC)c2O)n1	Mdm2 MdmX PPI 72.0, CSC inhib inconclusive, SKKanGAS inh 69.8 | Mdm2-MdmX conf 79.5 | FLuc counter inactive
C=CCCC(=O)Nc1nc(C)c(-c2csc(Nc3ccc(Cl)cc3Cl)n2)s1	Mdm2 MdmX PPI 54, SKKanGAS inh inconclusive | Mdm2-MdmX conf inactive
COc1ccc2c(c1)c1nc3ccccc3nc1n2CC(=O)OC(C)C	Mdm2 MdmX PPI 58 | Mdm2-MdmX conf inactive
CCc1cc(C(=O)Nc2nc(-c3ccccn3)cs2)sc1C	Mdm2 MdmX PPI 51.9 (no result: T cruzi inh, Calb FLC, SKKanGAS inh) | Mdm2-MdmX conf 55.9 | FLuc counter 50.8
CC12CNCC(C)(CN(C(c3ccccc3)c3ccccc3)C1)C2	Mdm2 MdmX PPI 95.9 | Mdm2-MdmX conf 46.7 | FLuc counter 63.3
COC(=O)c1cccc(Nc2c3c(nc4ccccc24)CCC3)c1	Mdm2 MdmX PPI 64 (no result: CSC inhib, Beta apoptosis) | Mdm2-MdmX conf 68 | FLuc counter 63
COc1ccccc1/C=N/NC(=O)c1ccccc1Cl	none
CC[C@@]1(C(=O)OC)N[C@H](CN(C)S(=O)(=O)c2ccccc2)[C@@H]2C(=O)N(C)C(=O)[C@@H]21	none (no result: T cruzi inh, CSC inhib, Calb FLC, SKKanGAS inh, Beta apoptosis)
O=[N+]([O-])c1ccc(-c2cn3nc(-c4ccccc4)c(-c4ccccc4)nc3n2)cc1	none
CC(C)CN(C(=O)C1CCC1)c1c(N)n(Cc2ccccc2)c(=O)[nH]c1=O	none (no result: T cruzi inh, Calb FLC, SKKanGAS inh)
CCCCCCSc1cccc(-c2nc3ccccn3c2NCc2ccccc2)c1	CSC inhib inconclusive, Beta apoptosis inconclusive (no result: T cruzi inh, Calb FLC, SKKanGAS inh)
Cc1cc(C)c2nc(/N=C(\N)NC(=O)Nc3ccccc3)nc(C)c2c1	Mdm2 MdmX PPI 54 | Mdm2-MdmX conf 48 | FLuc counter 70
COC(=O)C1=C(C)NC(C)=C(C(=O)OC)C1c1cc2cc(C)ccc2[nH]c1=O	none
CCC1CSC(Nc2ccc(C(=O)/C=C/c3ccc(Br)cc3)cc2)=N1 (configuration not stated)	Mdm2 MdmX PPI 59, CSC inhib 79, Calb FLC inconclusive | Mdm2-MdmX conf inactive
CCN1C(=O)c2cccc3c(NC(=O)c4ccccc4)ccc1c23	none
CCC(C)(C)C1CCC2(CC1)NC(=O)N(CC(=O)NCCc1c[nH]c3ccccc13)C2=O (configuration not stated)	none (no result: T cruzi inh, CSC inhib, Calb FLC, SKKanGAS inh)
Cc1ccc(NC(=O)C2CCCN(S(=O)(=O)c3ccc4[nH]c(=O)ccc4c3)C2)c(C)c1 (configuration not stated)	none (no result: CSC inhib, Beta apoptosis)
CCC(=O)c1ccc(OCC(O)CNC(C)c2ccccc2)cc1 (configuration not stated)	none
O=C(Nc1nc(-c2cccc3ccccc23)cs1)c1ccc2c(c1)S(=O)(=O)c1ccccc1C2=O	Mdm2 MdmX PPI 95, CSC inhib inconclusive | Mdm2-MdmX conf inactive
CC(C)c1ccc(NC2CCCN(C(=O)c3ccoc3)C2)cc1 (configuration not stated)	none
O=C(NCc1cc(C(F)(F)F)ccc1Cl)c1cccc2c1C(=O)c1ccc(-c3ccc(OC(F)(F)F)cc3)cc1S2(=O)=O	Mdm2 MdmX PPI 77.2 (no result: T cruzi inh, Calb FLC, SKKanGAS inh) | Mdm2-MdmX conf inactive
Cc1cccc(C)c1OCc1cc(C(=O)NCc2cn(C)nc2C)no1	none
S=C(NCc1cccs1)Nc1cc(Cl)cc(Cl)c1	Mdm2 MdmX PPI 61, SKKanGAS inh 66 | Mdm2-MdmX conf inactive
O=C(Nc1ccnn1C1CCN(Cc2ccn[nH]2)CC1)c1ccccc1	none
S=c1[nH]c2ccc3ccccc3c2[nH]1	none
Cc1ccc(NC(=O)/C=C/c2ccc([N+](=O)[O-])s2)cc1	none
CC(C)CCn1c(O)c(N=Nc2ccccn2)c2ccccc21	none
Cn1nc(C(F)(F)F)c(/C=N/OC(=O)c2ccccc2)c1SCc1ccc(Cl)cc1	none
Cc1cc(N/N=C/c2ccccc2O)nc(N2CCOCC2)n1	none
COc1cc(C(=O)NNC(=O)c2ccc3ccccc3n2)cc(OC)c1OC	none (no result: T cruzi inh, Calb FLC, SKKanGAS inh)
COc1ccc(CCNC(=O)c2cc(-c3ccccn3)nc3ccccc23)cc1	none (no result: T cruzi inh, CSC inhib, Calb FLC, SKKanGAS inh)
N#Cc1c(-c2ccc3c(c2)OCO3)cc[nH]c1=O	none
